Source: PubChem
Shown are actives, neighbours in structure and some others; about 3.5% of the full set was active somewhere.
FN deposition inh = fibronectin deposition inhibition. hit rate 0.086% among 350,000. AH1F fibroblasts, Alexa488-fibronectin deposition fluorescence, overnight. inhibition, % at 12.6 µM. AID 743247;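 active means mean inhibition across replicates of 30% or more, regardless of how many single replicates reach that level; inconclusive means mean under 30% yet at least half of replicates reach 30%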;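 further: positive control wells lacked labelled fibronectin entirely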
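Material: AH1F fibroblast monolayer depositing Alexa488-labelled fibronectin into matrix | Input: 10000 AH1F cells/well | Medium: DMEM plus 2% serum, read in PBS | Reagent: Alexa488-fibronectin, 24 nM final in well | Compound dosing: One dose per compound, pinned | Schedule: 1 h adhesion, overnight exposure | Measured by: Fluorescence at 485 nm excitation, 525 nm emission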
PglD DTNB = inhibitors of Campylobacter jejuni PglD acetyltransferase; AID 602405; purified PglD enzyme, DTNB colorimetric CoA detection; inhibition, % at 12.5 µM; hit rate 0.098% among 360,000; in the data active means inhibition above about 16%, passing the limit was not always enough; inconclusive means no clear call, values can overlap the other calls
DENV2 CPE = DENV2-induced cell death inhibition; DENV2-infected cells, cytopathic effect rescue, plate reader; CPE inhibition, % at 9.99 µM; hit rate 1.7% among 350,000; AID 651640; in the data active means CPE inhibition above about 20%, passing the limit was not always enough; inconclusive means no clear call, values can overlap the other calls; tested in BHK-21 cells;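 further: 0% = median of neutral control wells and 100% = median of positive control wells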
HIV Env fusion = blocks HIV Env-driven cell-cell fusion; HeLa-JRFL Env/CEM21 cell fusion, luciferase; inhibition, % at 12.3 µM; hit rate 1.1% among 360,000;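 active means mean replicate inhibition score of at least 50 and every replicate individually at or above 50; inconclusive means only one of the two criteria met; inactive means mean below 50 and not all replicates reaching 50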;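 further: 0% = plate neutral controls and 100% = maraviroc near 300 nM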
PGC1a acetyl inh = modulators of PGC1a acetylation | U2OS PGC1a acetylation, AlphaScreen anti-acetyl-lysine; with virally co-expressed GCN5 acetyltransferase | inhibition, % at 15.6 µM | hit rate 0.17% among 350,000;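 active means every replicate shows inhibition of at least 40%; inconclusive means mean inhibition at least 40% but some replicate below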;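 further: 0% = neutral control wells and 100% = positive control wells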
Ecoli rRNA inh = inhibitors of bacterial rRNA selective over humanized ribosomes. E. coli WT GFP vs humanized-ribosome RFP mutants, fluorescence, 24 h; hits give low values; DMSO median 0, no signal -100. GFP signal change (wild-type ribosome), % (concentration not given with the values). hit rate 1.6% among 350,000. AID 720706;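 active means significant combined selectivity score with lowered wild-type GFP, culture density cut under 30%, mutant RFP and density less affected; inactive means any of these conditions unmet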
* hit, by the source's call; u = inconclusive; x = no result shown; ! = not active in a repeat; [ ] = dose if it differs, or a comment.

SMILES	FN deposition inh	PglD DTNB	DENV2 CPE	HIV Env fusion	PGC1a acetyl inh	Ecoli rRNA inh
CCCN(C)C1CN(Cc2cn(Cc3ccc(C)cc3)nn2)S(=O)(=O)C1 (stereo not drawn)	16.4	x	25.2*	26.3	x	8.5
O=C(C[C@H]1CC[C@H]2[C@@H](COC[C@H](O)CN2Cc2ccncc2)O1)NCc1ccccc1Cl	-8.4	1.2	-5.3	x	6.7	-1.8
C[C@@H]1CN([C@@H](C)CO)C(=O)c2cc(C#Cc3cccc(F)c3)cnc2O[C@H]1CN(C)C(=O)C1CCCCC1	4.8	4.3	21.7*!	1.8	-0.7	1.1
O=C(CSc1nc2scc(-c3ccccc3)c2c(=O)[nH]1)NC1CCCCC1	2.3	x	3.6	-0.4	x	12.8
Cc1ccc(S(=O)(=O)Nc2ccc3c(c2)C(=O)N([C@H](C)CO)C[C@@H](C)[C@@H](CN(C)S(=O)(=O)c2cccs2)O3)cc1	x	0.2	1.9	x	-6.4	-6.7
Cn1nc(C(F)(F)F)c2cc(C(=O)Nc3ccc(F)c(Cl)c3)sc21	-5.6	x	12.7	-13.5	-10.4	-30.1*
CCN(CC)C(=O)CSc1nc2c(sc(=S)n2-c2ccc(C)cc2C)c(=O)[nH]1	-3.5	5.2	-2.1	5.8	3.3	-27.4*
C[C@@H]1CN(C)C(=O)Cc2ccccc2O[C@H]1CN(C)C	3.8	x	x	x	x	1.1
Nc1c(-c2ccccc2Cl)cnn1-c1cccc([N+](=O)[O-])c1	x	-6.4	x	-14.4	10.3	x
C[C@@H]1CN([C@H](C)CO)C(=O)Cc2cc(NC(=O)NC3CCCCC3)ccc2O[C@@H]1CN(C)C	-2.5	7.6	-5.4	x	7.7	2.4
CC(=O)C1=C(C)NC2=C(C(=O)c3ccccc32)C1c1ccccc1 (stereo not drawn)	13.9	x	-0.2	63.5*	-1.2	-25.1
CN1CCN(C2CN(Cc3ccccc3)S(=O)(=O)C2)CC1 (stereo not drawn)	1.3	-5.3	-14.3	-10.2	-6.8	12.0
CN(C)CC(=O)Nc1ccc2c(c1)[C@H]1C[C@@H](CC(=O)NCCN3CCCCC3)O[C@H](CO)[C@H]1O2	x	-1.9	-4.5	-5.4[16.7 µM]	1.7	1.0
Cc1noc(C)c1NC(=O)Nc1cccc2c1O[C@H](CN(C)Cc1ccc(-c3ccccc3)cc1)[C@H](C)CN([C@H](C)CO)C2=O	x	-3.0	u	x	4.4	-4.2
CC(C)CC#Cc1cnc2c(c1)C(=O)N([C@H](C)CO)C[C@H](C)[C@@H](CN(C)C(=O)CC1CC1)O2	x	-5.1	-3.7	-8.2[16.7 µM]	1.1	2.2
COc1ccc(C(=O)Nc2ccc(S(=O)(=O)N3CCc4ccccc43)cc2)cc1	9.8	-1.4	x	62.1*	x	x
O=C(CSc1nnc2n1CCCCC2)NCc1ccccc1	-0.8	-2.4	3.0	57.8*	8.0	7.1
O=C(CCl)Nc1ccc(S(=O)(=O)NC2=NCCCCC2)cc1	x	-1.3	59.8*	31.4	2.6	0.8
O=C(CN1CCN(c2nc(-c3ccc(Cl)cc3)cs2)CC1)NCc1ccco1	-1.4	0.6	x	60.3*	-0.7	x
COc1c(O)cc2c(c1O)[C@@H]1OC(CO)C(O)C(O)[C@H]1OC2=O (stereo partly drawn)	2.1	-0.7	-4.7	-36.8	-0.6	x
COc1ccc(S(=O)(=O)N(CC(=O)NC2CCCC2)c2ccccc2OC)cc1	-8.4	-0.3	u	1.1	x	-28.8*
CN(C)C(=O)C[C@H]1CC[C@@H]2[C@@H](COc3ccc(NC(=O)Nc4cccc(Cl)c4)cc3C(=O)N2C)O1	0.5	0.5	-13.2	x	2.1	-12.3
CCC(=O)N1CCCCN2[C@@H](CO)[C@@H](c3ccc(C#Cc4cccnc4)cc3)[C@@H]2C1	x	0.2	22.6*	x	-4.7	25.4
COc1cccc(C#Cc2cnc3c(c2)C(=O)N([C@H](C)CO)C[C@@H](C)[C@H](CN(C)C(=O)C2CCC2)O3)c1	x	-0.7	20.1*	10.7[16.7 µM]	6.9	-4.2
O=C(COC(=O)c1ccccc1Cl)NCCC1=CCCCC1	-4.2	x	-0.6	-0.4	x	-21.4*
SMILES	FN deposition inh	PglD DTNB	DENV2 CPE	HIV Env fusion	PGC1a acetyl inh	Ecoli rRNA inh
CCCCOc1ccc(C(C)NC(=O)C2CCCN(S(=O)(=O)CCC)C2)cc1 (stereo not drawn)	32.6*	-2.5	x	5.6	x	x
COC(=O)[C@H](Cc1ccccc1)N(Cc1ccccc1)S(=O)(=O)N(Cc1ccccc1)[C@@H](Cc1ccccc1)C(=O)OC	7.6	1.6	-6.7	79.8*	x	1.8
C[C@@H]1CN([C@H](C)CO)C(=O)c2cccc(NC(=O)Nc3ccc(C(F)(F)F)cc3)c2O[C@@H]1CN(C)C(=O)Nc1ccc(C(F)(F)F)cc1	x	2.5	50.0*	27.1[16.7 µM]	3.0	-2.3
CC(C)C#Cc1ccc([C@@H]2[C@H]3CN(CC4CC4)CCCCN3[C@H]2CO)cc1	x	5.5	26.1*	x	10.8	5.6
C[C@H](CO)N1C[C@H](C)[C@@H](CN(C)C(=O)c2cccnc2)Oc2cc(C#CC3CC3)ccc2S1(=O)=O	-6.7	1.1	4.5	-16.1[16.7 µM]	9.8	-0.3
CO[C@@H]1CN(C)C(=O)c2cc(NS(C)(=O)=O)ccc2OC[C@H](C)N(C(=O)C2CCC2)C[C@H]1C	-15.0	x	x	0.4[16.7 µM]	4.8	1.6
C[C@@H]1CCCCO[C@@H](CN(C)S(=O)(=O)c2cccs2)[C@@H](C)CN([C@H](C)CO)C(=O)c2cc(NC(=O)CCCCCC(=O)Nc3ccccc3N)ccc2O1	x	-2.1	1.6	18.3[16.7 µM]	x	4.3
C[C@@H]1CN([C@@H](C)CO)C(=O)c2cc(NC(=O)Nc3ccc4c(c3)OCO4)ccc2O[C@@H](C)CCCCO[C@@H]1CN(C)Cc1ccc(C(=O)O)cc1	x	-1.4	1.8	9.5[16.7 µM]	17.9	-1.6
CO[C@@H]1CN(C)C(=O)c2cc(NC(=O)c3ccc4c(c3)OCO4)ccc2OC[C@@H](C)N(CC2CC2)C[C@@H]1C	x	0.1	77.4*	3.2[16.7 µM]	-3.6	0.4
COc1ccccc1N1CCN(Cc2ccc(C(=O)O)cc2)CC1	3.2	-1.7	0.4	-11.2	3.0	13.9
Cc1nc2c(C)cccc2c(SC(=N)N)c1CC=C(Cl)Cl	1.0	x	-0.7	5.7	x	-20.9*
CO[C@H](CN(C)Cc1cc(F)ccc1F)[C@@H](C)CN([C@@H](C)CO)S(=O)(=O)c1ccc(F)cc1	-2.3	2.1	102.7*	9.5[16.7 µM]	-24.9	-1.4
COc1ccc(NC(=O)CSc2ccc(NC(C)=O)cc2)cc1S(=O)(=O)N1CCOCC1	2.6	2.3	-3.0	6.8	-12.8	-1.2
CCCC(=O)Nc1ccc2c(c1)C(=O)N(C)[C@@H]1CC[C@@H](CC(=O)NCCCN(C)C)O[C@H]1CO2	-4.5	-0.2	16.3	-20.6[16.7 µM]	1.5	2.9
COc1ccc(NC(=O)N(C)C[C@@H]2Oc3ncc(C#Cc4ccc(F)cc4)cc3C(=O)N([C@H](C)CO)C[C@@H]2C)cc1	6.4	2.9	62.6*	7.4[16.7 µM]	14.6	-0.2
CN(C)C(=O)C[C@H]1CC[C@@H]2[C@@H](COc3ccc(NC(=O)C4CCCC4)cc3C(=O)N2C)O1	4.2	x	5.7	x	3.7	1.9
COc1ccc2c3c(n(C)c2c1)[C@H](CO)N(Cc1ccccc1F)CC31CCN(C(C)=O)CC1	x	x	93.3*	x	-2.2	3.3
